Values after ≈ are worked out from the molar mass of the structure shown.
How the values were obtained:
[1] = system: MONO-MAC-6; assay: Cytostatic activity against human MONO-MAC-6 cells assessed as cell viability after 16 hrs by MTT assay; format: cell-based; details: MONO-MAC-6, 16 h
How it was run: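 MonoMac6 cells kept in RPMI-1640 with 10% FCS, 2 mM L-glutamine and gentamycin at 37 °C, 5% CO2. Cells plated 10⁵ per well and treated after 24 h for 16 h in serum-free RPMI (1.0 v/v% DMSO), 5×10⁻² to 10² µM. MTT at 367 µg/mL final for 3.5 h, crystals dissolved in DMSO, OD540 minus OD620. Cytotoxicity % versus untreated control fitted sigmoidally for IC50. Two independent experiments, 4–8 parallels.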

[2] = system: Mycobacterium tuberculosis; assay: Antimycobacterial activity against Mycobacterium tuberculosis H37Rv ATCC 27294 after 28 days by serial dilution method; format: functional; details: for MIC: Mycobacterium tuberculosis, H37Rv ATCC 27294, 672 h
How it was run: (§1)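 Serial dilution in in-house Sula semisynthetic medium, pH 6.5. Compounds added as DMSO solutions at 10 doses, final 0.05–100 µg/mL. Incubation at 37 °C, 7 days for M. abscessus and 28 days for M. tuberculosis strains. MIC taken as the lowest concentration giving visible growth inhibition, confirmed by CFU on drug-free Löwenstein-Jensen medium after further equal incubation. Repeated at least twice.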

[3] = system: Mycobacteroides abscessus; assay: Antimycobacterial activity against Mycobacterium abscessus ATCC 19977 after 7 days by serial dilution method; format: functional; how it was run: as §1
[4] = Selectivity index, ratio of IC50 for human MONO-MAC-6 cells to MIC for Mycobacterium abscessus ATCC 19977; format: toxicity; details: read-out: Selectivity Index
[5] = Selectivity index, ratio of IC50 for human MONO-MAC-6 cells to MIC for Mycobacterium tuberculosis H37Rv ATCC 27294; format: toxicity; details: read-out: Selectivity Index
[6] = Solubility of the compound in RPMI-1640/Sula media by spectrophotometric analysis; format: physicochemical
How it was run: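 Solubility measured under assay conditions in RPMI and Sula media with 1 v/v% DMSO. Undissolved compound removed on a PVDF filter. 120 µL filtrate mixed with 80 µL acetonitrile, and concentration measured spectrophotometrically.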

[7] = system: Mycobacteroides abscessus; assay: Potency index, ratio of gentamicin MIC to compound MIC for Mycobacterium abscessus ATCC 19977; format: functional
[8] = system: Mycobacteroides abscessus; assay: Potency index, ratio of ciprofloxacin MIC to compound MIC for Mycobacterium abscessus ATCC 19977; format: functional
[9] = Retention time of the compound in DMSO at 0.75 mg/ml measured at 0 min by RP-HPLC analysis; format: physicochemical; details: 0 h
How it was run: (§2)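 Stability in DMSO at 0.75 mg/ml, monitored by RP-HPLC on a C18 4.6×150 mm column. Gradient 0–100% B (A: 0.1% TFA in water; B: 0.1% TFA in acetonitrile-water 80:20), 1 ml/min, ambient temperature. Sampled at 0 min and after 29 h, detection at 280 or 220 nm.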

[10] = Retention time of the compound in DMSO at 0.75 mg/ml measured after 29 hrs by RP-HPLC analysis; format: physicochemical; how it was run: as §2
[11] = Retention time of the compound in serum-free RPMI-1640 medium containing 10% DMSO at 0.5 mg/ml after 30 mins by RP-HPLC analysis; format: physicochemical; details: 0.5 h
How it was run: (§3)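 Stability in serum-free RPMI-1640 with 10% DMSO at 0.5 mg/ml, monitored by RP-HPLC on a C18 column. Gradient of 0.1% TFA water/acetonitrile-water, 1 ml/min, ambient temperature. Peaks identified by ESI-MS.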

[12] = Half life of the compound in serum-free RPMI-1640 medium at 0.75 mg/ml by RP-HPLC analysis; format: ADME
[13] = Drug level in serum-free RPMI-1640 medium treated with [4-bromo-2-[[4-(trifluoromethyl)phenyl]carbamoyl]phenyl] 5-chloropyrazine-2-carboxylate at 0.75 mg/ml after 29 hrs by ESI-MS spectra analysis; format: physicochemical
[14] = Retention time of the compound in serum-free RPMI-1640 medium containing 10% DMSO at 0.5 mg/ml after 5 hrs by RP-HPLC analysis; format: physicochemical; how it was run: as §3
[15] = Mycobacteroides abscessus, ATCC 19977, 168 h

Compound | IC50 [1] | Activity [2] | MIC [2] | Activity [3] | MIC [3, 15] | selectivity ratio [4] | selectivity ratio [5] | solubility [6] | Ratio [7] | Ratio [8] | Retention_time [9] | Retention_time [10] | Retention_time [11] | half-life at 0.75 mg/ml [12] | Drug metabolism [13] | Retention_time [14] | MIC [3]
O=C(Oc1ccc(Br)cc1C(=O)Nc1ccc(Cl)c(Cl)c1)c1cnc(Cl)cn1 | 5.7 µM | 1 CFU | 2 µM (≈ 1 µg/mL) | 0 CFU | 1 µM (≈ 0.502 µg/mL) | 5.7 | 2.9 | < 100 µM | – | – | – | – | – | – | – | – | –
NNC(=O)c1ccncc1 [ISONIAZID] | – | 0 CFU | 1.17 µM (≈ 0.16 µg/mL) | 26 CFU | 292 µM (≈ 40 µg/mL) | – | – | – | – | – | – | – | – | – | – | – | –
O=C(NCCCCl)Oc1ccc(Cl)cc1C(=O)Nc1ccc(C(F)(F)F)cc1 | 8.8 µM | 1 CFU | 0.5 µM (≈ 0.218 µg/mL) | 0 CFU | 0.2 µM (≈ 0.087 µg/mL) | 44 | 17.6 | < 50 µM | 53 | 15 | – | – | – | – | – | – | –
O=C(Nc1ccc(Cl)c(Cl)c1)c1cc(Br)ccc1O | 3.5 µM | 2 CFU | 1.4 µM (≈ 0.505 µg/mL) | 0 CFU | 7 µM (≈ 2.53 µg/mL) | 0.5 | 2.5 | < 100 µM | – | – | – | – | – | – | – | – | –
O=C(Nc1ccc(C(F)(F)F)cc1)c1cc(Cl)ccc1O | 5.3 µM | 0 CFU | 1.6 µM (≈ 0.505 µg/mL) | 0 CFU | 3.2 µM (≈ 1.01 µg/mL) | – | – | – | – | – | – | – | – | – | – | – | –
O=C(NCCCCl)Oc1ccc(Cl)cc1C(=O)Nc1ccc(C(=O)c2ccccc2)cc1 | 16.1 µM | 3 CFU | 8.5 µM (≈ 4.01 µg/mL) | 0 CFU | 42.5 µM (≈ 20 µg/mL) | 0.4 | 1.9 | < 50 µM | – | – | – | – | – | – | – | – | –
O=C(NCCCCl)Oc1ccc(Br)cc1C(=O)Nc1ccc(C(F)(F)F)cc1 | 5.7 µM | 8 CFU | 1 µM (≈ 0.48 µg/mL) | 0 CFU | 0.2 µM (≈ 0.0959 µg/mL) | 28.5 | 5.7 | < 50 µM | 53 | 15 | 22.6 min | 22.6 min | 22.6 min | 0.183 h | – | – | –
O=C(NCCCl)Oc1ccc(Cl)cc1C(=O)Nc1ccc(C(F)(F)F)cc1 | 7.6 µM | 1 CFU | 0.5 µM (≈ 0.211 µg/mL) | 0 CFU | 1.2 µM (≈ 0.505 µg/mL) | 6.3 | 15.2 | < 50 µM | – | – | – | – | – | – | – | – | –
O=C(O)c1cn(C2CC2)c2cc(N3CCNCC3)c(F)cc2c1=O [CIPROFLOXACIN] | – | – | – | – | 3 µM (≈ 0.994 µg/mL) | – | – | – | – | – | – | – | – | – | – | – | –
O=C(O)c1cnc(Cl)cn1 | – | – | > 633 µM | – | > 633 µM | – | – | < 500 µM | – | – | – | – | – | – | metabolite_detected | 12.3 min | –
CCCNC(=O)Oc1ccc(Cl)cc1C(=O)Nc1ccc(C(=O)c2ccccc2)cc1 | 18.7 µM | 3 CFU | 9.2 µM (≈ 4.02 µg/mL) | 0 CFU | 22.9 µM (≈ 10 µg/mL) | 0.8 | 2 | < 50 µM | – | – | – | – | – | – | – | – | –
CCCNC(=O)Oc1ccc(Cl)cc1C(=O)Nc1ccc(Cl)c(Cl)c1 | 7 µM | 0 CFU | 0.2 µM (≈ 0.0803 µg/mL) | 0 CFU | 1.3 µM (≈ 0.522 µg/mL) | 5.4 | 35 | < 50 µM | – | – | – | – | – | – | – | – | –
O=C(NCCCl)Oc1ccc(Br)cc1C(=O)Nc1ccc(C(=O)c2ccccc2)cc1 | 24.9 µM | 2 CFU | 8 µM (≈ 4.01 µg/mL) | 0 CFU | 40 µM (≈ 20.1 µg/mL) | 0.6 | 3.1 | < 50 µM | – | – | – | – | – | – | – | – | –
O=C(NCCCl)Oc1ccc(Br)cc1C(=O)Nc1ccc(Cl)c(Cl)c1 | 6.9 µM | 2 CFU | 0.2 µM (≈ 0.0933 µg/mL) | 0 CFU | 0.2 µM (≈ 0.0933 µg/mL) | 34.5 | 34.5 | < 50 µM | 53 | 15 | – | – | – | – | – | – | –
O=C(NCCCl)Oc1ccc(Cl)cc1C(=O)Nc1ccc(Cl)c(Cl)c1 | 4.6 µM | 2 CFU | 1.2 µM (≈ 0.507 µg/mL) | 0 CFU | 1.2 µM (≈ 0.507 µg/mL) | 3.8 | 3.8 | < 50 µM | – | – | – | – | – | – | – | – | –
O=C(NCCCCl)Oc1ccc(Br)cc1C(=O)Nc1ccc(C(=O)c2ccccc2)cc1 | 12.6 µM | 2 CFU | 8.7 µM (≈ 4.49 µg/mL) | 0 CFU | 38.9 µM (≈ 20.1 µg/mL) | 0.3 | 1.4 | < 50 µM | – | – | – | – | – | – | – | – | –
O=C(NCCCl)Oc1ccc(Br)cc1C(=O)Nc1ccc(C(F)(F)F)cc1 | 9.3 µM | 0 CFU | 0.4 µM (≈ 0.186 µg/mL) | 0 CFU | 4.3 µM (≈ 2 µg/mL) | 2.2 | 23.3 | < 50 µM | – | – | – | – | – | – | – | – | –
O=C(NCCCCl)Oc1ccc(Cl)cc1C(=O)Nc1ccc(Cl)c(Cl)c1 | 2.5 µM | 0 CFU | 2.3 µM (≈ 1 µg/mL) | 0 CFU | 1.2 µM (≈ 0.523 µg/mL) | 2.1 | 1.1 | < 50 µM | – | – | – | – | – | – | – | – | –
O=C(NCCCl)Oc1ccc(Cl)cc1C(=O)Nc1ccc(C(=O)c2ccccc2)cc1 | 37.8 µM | 2 CFU | 8.7 µM (≈ 3.98 µg/mL) | 0 CFU | 43.6 µM (≈ 19.9 µg/mL) | 0.9 | 4.3 | < 50 µM | – | – | – | – | – | – | – | – | –
O=C(Oc1ccc(Br)cc1C(=O)Nc1ccc(C(F)(F)F)cc1)c1cnc(Cl)cn1 | 1.1 µM | 0 CFU | 1 µM (≈ 0.501 µg/mL) | 0 CFU | 5 µM (≈ 2.5 µg/mL) | 0.2 | 1.1 | < 100 µM | – | – | 24 min | 24 min | 24 min | 3.7 h | – | 24 min | –
O=C(c1ccccc1)c1ccc(NC(=O)c2cc(Cl)ccc2O)cc1 | 48 µM | 3 CFU | 14.2 µM (≈ 5 µg/mL) | 0 CFU | 28.5 µM (≈ 10 µg/mL) | 1.7 | 3.4 | < 50 µM | – | – | – | – | – | – | – | – | –
O=C(NCCCCl)Oc1ccc(Br)cc1C(=O)Nc1ccc(Cl)c(Cl)c1 | 9.5 µM | 2 CFU | 0.4 µM (≈ 0.192 µg/mL) | 0 CFU | 2.1 µM (≈ 1.01 µg/mL) | 4.5 | 23.8 | < 50 µM | – | – | – | – | – | – | – | – | –
O=C(Oc1ccc(Cl)cc1C(=O)Nc1ccc(C(F)(F)F)cc1)c1cnc(Cl)cn1 | 1.1 µM | 3 CFU | 1.1 µM (≈ 0.502 µg/mL) | 0 CFU | 5.5 µM (≈ 2.51 µg/mL) | 0.2 | 1 | < 100 µM | – | – | – | – | – | – | – | – | –
O=C(Oc1ccc(Cl)cc1C(=O)Nc1ccc(Cl)c(Cl)c1)c1cnc(Cl)cn1 | 10.1 µM | 10 CFU | 1.1 µM (≈ 0.503 µg/mL) | 0 CFU | 1.1 µM (≈ 0.503 µg/mL) | 9.2 | 9.2 | < 100 µM | – | – | – | – | – | – | – | – | –
O=C(Nc1ccc(Cl)c(Cl)c1)c1cc(Cl)ccc1O | 3.6 µM | 2 CFU | 1.6 µM (≈ 0.507 µg/mL) | 0 CFU | 3.2 µM (≈ 1.01 µg/mL) | 1.1 | 2.3 | < 100 µM | – | – | – | – | – | – | – | – | –
O=C(c1ccccc1)c1ccc(NC(=O)c2cc(Br)ccc2O)cc1 | 21.8 µM | 2 CFU | 12.7 µM (≈ 5.03 µg/mL) | 0 CFU | 25.3 µM (≈ 10 µg/mL) | 0.9 | 1.7 | < 50 µM | – | – | – | – | – | – | – | – | –
GENTAMICIN | – | – | – | – | – | – | – | – | – | – | – | – | – | – | – | – | 10.5 µM
